Data: ChEMBL document CHEMBL1125359, “omega-[(4,6-Diphenyl-2-pyridyl)oxy]alkanoic acid derivatives: a new family of potent and orally active LTB4 antagonists” (J Med Chem, 1992)

Experiments:
[1] = biological target: T1, Leukotriene B4 receptor 1 (Homo sapiens, UniProt Q15722); test: Inhibition of [3H]-LTB4 binding to Leukotriene B4 receptor in the human polymorphonuclear leukocytes.
Summary of the method: (§1)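 PMNs from normal donors' peripheral blood, isolated by dextran T500 sedimentation, Ficoll-Hypaque centrifugation and hypotonic lysis. Cells incubated with 0.5 nM [3H]LTB4 (173 Ci/mmol) for 15 min at 0 °C across a range of compound concentrations. Percent inhibition of specific binding measured; IC50 derived graphically, mean of three replicates, mostly on one cell preparation.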

[2] = biological target: T1, Leukotriene B4 receptor 1; test: Inhibition of LTB4-induced elastase release in human polymorphonuclear leukocytes; format: functional, cell-based
[3] = biological target: T1, Leukotriene B4 receptor 1; test: Inhibition of [3H]LTB4 binding to Leukotriene B4 receptor of human polymorphonuclear leukocytes; summary of the method: as §1
[4] = biological target: Leukotriene B4 receptor 1 (Cavia porcellus); test: Inhibition of [3H]LTB4 binding to Leukotriene B4 receptor in the guinea pig spleen membranes.

T1 sequence (Q15722 whole entry): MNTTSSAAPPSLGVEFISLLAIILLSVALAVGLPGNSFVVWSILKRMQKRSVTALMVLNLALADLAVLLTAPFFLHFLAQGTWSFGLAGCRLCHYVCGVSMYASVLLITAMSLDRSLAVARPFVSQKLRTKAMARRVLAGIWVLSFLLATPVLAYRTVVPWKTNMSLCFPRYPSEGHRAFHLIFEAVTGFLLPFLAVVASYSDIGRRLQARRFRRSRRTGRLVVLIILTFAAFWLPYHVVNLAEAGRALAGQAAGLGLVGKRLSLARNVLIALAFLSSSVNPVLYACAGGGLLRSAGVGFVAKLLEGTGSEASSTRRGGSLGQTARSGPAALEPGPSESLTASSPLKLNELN

IC50 [1] | IC50 [2] | IC50 [3] | IC50 [4] | Structure (SMILES)
0.015 µM | 2.5 µM |  |  | O=C(O)CCCCCCOc1cc(-c2ccccc2)cc(-c2ccccc2)n1
0.3 µM | 20 µM |  |  | O=C(O)CCCCOc1cc(-c2ccccc2)cc(-c2ccccc2)n1
0.03 µM | 2 µM |  |  | O=C(O)CCCCCOc1cc(-c2ccccc2)cc(-c2ccccc2)n1
0.6 µM |  |  |  | O=C(O)CCCCCOc1cc(-c2ccc([N+](=O)[O-])cc2)cc(-c2ccccc2)n1
0.006 µM | 2 µM |  |  | O=C(O)CCCCCOc1cc(-c2ccc3c(c2)OCO3)cc(-c2ccccc2)n1
0.03 µM | > 10 µM |  |  | O=C(O)CCCCCOc1cc(-c2ccccc2)cc(-c2ccc(F)cc2)n1
 | > 10 µM |  |  | O=C(O)CCCCCOc1cc(-c2ccc(NC(=O)C(F)(F)F)cc2)cc(-c2ccccc2)n1
 | > 10 µM |  |  | O=C(O)CCCCCOc1cc(-c2ccccc2Cl)cc(-c2ccccc2)n1
 | 1 µM |  | 0.002 µM | COc1ccc(/C=C/CCCCOc2ccc(C(=O)c3cccc(C(=O)O)c3)cc2CCC(=O)O)cc1

Further lines, the compound ahead of its results:

Structure (SMILES) | IC50 [1] | IC50 [2] | IC50 [3] | IC50 [4]
CC(C)(CCCCCCOc1cc(-c2ccccc2)cc(-c2ccccc2)n1)C(=O)O | 0.06 µM | 0.1 µM |  | 
NC(=O)CCCCCOc1cc(-c2ccccc2)cc(-c2ccccc2)n1 | 0.15 µM |  |  | 
CC(CCCCOc1cc(-c2ccc3c(c2)OCO3)cc(-c2ccccc2Cl)n1)C(=O)O (centres undefined) | 0.012 µM | 0.012 µM |  | 
CC(C)(CCCCOc1cc(-c2ccc(N)cc2)cc(-c2ccccc2)n1)C(=O)O | 0.0095 µM | 0.015 µM |  | 
CC(CCCCOc1cc(-c2ccc3c(c2)OCO3)cc(-c2ccccc2)n1)C(=O)O (centres undefined) | 0.0066 µM | 0.12 µM |  | 
CC(CCCCOc1cc(-c2ccccc2)cc(-c2ccccc2)n1)C(=O)O (centres undefined) | 0.03 µM | 0.022 µM |  | 
COC(=O)CCCCCOc1cc(-c2ccccc2)cc(-c2ccccc2)n1 | 0.1 µM | 1 µM |  | 
CC(C)(CCCCOc1cc(-c2ccccc2)cc(-c2ccccc2)n1)c1nnn[nH]1 | 0.02 µM | 0.008 µM |  | 
CC(CCCCOc1cc(-c2ccccc2)cc(-c2ccccc2Cl)n1)C(=O)O (centres undefined) |  | 0.04 µM | 0.006 µM | 
CC(CCCCOc1cc(-c2ccccc2)cc(-c2ccccc2F)n1)C(=O)O (centres undefined) | 0.018 µM | 0.07 µM |  | 
